Structures are written as SMILES. Active and inactive are the calls of the source. No cut-off for these calls is given here.

The species entered for series [1] is Homo sapiens. Kind of series: Selectivity ratio of IC50 for recombinant human wild-type His6-tagged PDE4D7 UCR1 domain (S129 residues) expressed in baculovirus infected Sf9 insect cells to IC50 for recombinant human His6-tagged PDE4D7 UCR1 S129D mutant expressed in baculovirus infected Sf9 insect cells.
A short description of series [2]: Inhibition of recombinant human wild-type His6-tagged PDE4D7 UCR1 domain (S129 residues) expressed in baculovirus infected Sf9 insect cells using cAMP as substrate preincubated for 5 to 10 mins followed by substrate addition and measured for 10 mins by yeast myokinase/pyruvate kinase/lactate dehydrogenase-coupled fluorescence assay.
For series [3], the species on record is Homo sapiens. As to the kind of experiment: Selectivity ratio of IC50 for recombinant human His6-tagged PDE4B1 UCR1 S133D mutant expressed in baculovirus infected Sf9 insect cells to IC50 for recombinant human His6-tagged PDE4D7 UCR1 S129D mutant expressed in baculovirus infected Sf9 insect cells.
For series [4], the target named is 3',5'-cyclic-AMP phosphodiesterase 4B (Homo sapiens, UniProt Q07343, S133D). As to the kind of experiment: Inhibition of recombinant human His6-tagged PDE4B1 UCR1 S133D mutant expressed in baculovirus infected Sf9 insect cells using cAMP as substrate preincubated for 5 to 10 mins followed by substrate addition and measured for 10 mins by yeast myokinase/pyruvate kinase/lactate dehydrogenase-coupled fluorescence assay.
Chain of 3',5'-cyclic-AMP phosphodiesterase 4B (Q07343 whole entry S133D): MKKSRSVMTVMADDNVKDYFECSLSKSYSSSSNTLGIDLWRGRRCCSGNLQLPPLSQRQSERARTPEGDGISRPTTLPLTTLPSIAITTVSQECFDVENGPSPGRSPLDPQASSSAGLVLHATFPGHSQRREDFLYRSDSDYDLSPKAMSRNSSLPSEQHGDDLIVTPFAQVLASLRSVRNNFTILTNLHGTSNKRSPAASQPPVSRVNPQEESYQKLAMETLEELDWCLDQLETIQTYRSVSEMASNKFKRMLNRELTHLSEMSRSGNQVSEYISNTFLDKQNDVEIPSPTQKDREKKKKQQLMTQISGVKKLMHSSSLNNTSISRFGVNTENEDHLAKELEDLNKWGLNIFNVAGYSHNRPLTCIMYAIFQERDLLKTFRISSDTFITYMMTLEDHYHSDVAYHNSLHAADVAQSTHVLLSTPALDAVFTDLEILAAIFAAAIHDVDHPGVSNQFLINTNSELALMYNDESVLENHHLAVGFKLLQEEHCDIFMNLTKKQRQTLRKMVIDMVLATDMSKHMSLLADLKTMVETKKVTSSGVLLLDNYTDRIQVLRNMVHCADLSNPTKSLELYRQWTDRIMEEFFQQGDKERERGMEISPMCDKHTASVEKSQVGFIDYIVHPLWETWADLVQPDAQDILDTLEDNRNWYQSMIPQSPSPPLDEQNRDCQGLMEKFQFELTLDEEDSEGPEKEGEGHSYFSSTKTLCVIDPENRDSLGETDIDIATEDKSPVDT

A short description of series [5]: Inhibition of recombinant human His6-tagged PDE4D7 UCR1 S129D mutant expressed in baculovirus infected Sf9 insect cells using cAMP as substrate preincubated for 5 to 10 mins followed by substrate addition and measured for 10 mins by yeast myokinase/pyruvate kinase/lactate dehydrogenase-coupled fluorescence assay.
Series [6] deals with Mus musculus. Kind of series: Memory enhancement effect in ICR mouse assessed as improvement in novel object discrimination at 0.1 mg/kg, ip […] measured for 5 mins by open field test. The format is functional, organism-based. The method in brief:
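Male ICR mice (25–30 g) in open field box; habituation 10 min day 1, training with two identical objects 5 min day 2, test with familiar and novel object 5 min day 3 (24 h delay). Exploration times recorded; discrimination index d2 = (b − a)/(a + b). Oral dosing in 5% DMSO, 5% Solutol in PBS; rolipram given parenterally.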

Series [7] has as its system Mus musculus. As to the kind of experiment: Induction of emesis in ICR mouse assessed as reduction in ketamine/xylazine-induced duration of anesthesia at 0.1 mg/kg, ip pretreated for 15 mins followed by ketamine/xylazine addition. The format is organism-based. To be noted: in vivo. The gist of the method: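 Male ICR mice, 25–30 g. Test agents given by oral gavage in 5% DMSO, 5% Solutol in PBS, or rolipram IP; ketamine (80 mg/kg) plus xylazine (10 mg/kg) IP given 30 min after PO or 15 min after IP dosing. Endpoint: time from loss to return of righting reflex.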

Series [8] has as its system Mus musculus. Kind of series: Memory enhancement effect in ICR mouse assessed as improvement in novel object discrimination at 3 to 30 mg/kg, po administered via gavage measured for 5 mins by open field test. The format is functional, organism-based. The gist of the method: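 Male ICR mice (25–30 g), dosed by oral gavage in 5% DMSO, 5% Solutol in PBS. Three phases in an open field box: 10 min habituation on day 1, 5 min training with identical objects on day 2, 5 min test with familiar and novel objects on day 3 (24 h delay). Exploration times recorded; discrimination index d2 = (b − a)/(a + b).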

Series [9] can be described thus: Stability in mouse liver microsomes assessed as parent compound remaining at 1 uM measured after 30 mins by LC-MS/MS analysis. The format is ADME, Microsome. To be noted: read-out: Stability. The gist of the method:
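Liver microsome stability run by a contract lab using standard protocols. Parent compound remaining measured after 30 min incubation.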
(In general: Liver microsomes are vesicles of endoplasmic reticulum, rich in cytochrome P450 enzymes.)

Series [10] can be described thus: Protein binding in human plasma. The format is ADME, cell-free.
Series [11] is described as follows: Protein binding in dog plasma. The format is ADME, cell-free, Canis lupus familiaris. The note with it: read-out: PPB.
The nature of series [12]: Protein binding in rat plasma. The format is ADME, cell-free. The note with it: read-out: PPB.
Series [13] in a line: Protein binding in mouse plasma. The format is ADME, cell-free. The note with it: read-out: PPB.
The target of series [14] is Cytochrome P450 3A4 (Homo sapiens, UniProt P08684). Kind of series: Inhibition of CYP3A4 (unknown origin) by fluorescence-based assay. The format is ADME. The method in brief:
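CYP inhibition run with a fluorescent substrate by a contract laboratory under standard protocols; IC50 reported.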

The nature of series [15]: Inhibition of recombinant human His6-tagged PDE4D7 UCR1 S129D mutant expressed in baculovirus infected Sf9 insect cells using cAMP as substrate preincubated for 5 to 10 mins followed by substrate addition and measured for 10 mins by yeast myokinase/pyruvate kinase/lactate dehydrogenase-coupled fluorescence assay relative to control.
The nature of series [16]: Aqueous kinetic solubility of the compound in pH 7.4 PBS buffer at 100 uM measured after 1 hr. The format is physicochemical. The note with it: pH 7.4, 1 h.

Chain of Cytochrome P450 3A4 (P08684 whole entry): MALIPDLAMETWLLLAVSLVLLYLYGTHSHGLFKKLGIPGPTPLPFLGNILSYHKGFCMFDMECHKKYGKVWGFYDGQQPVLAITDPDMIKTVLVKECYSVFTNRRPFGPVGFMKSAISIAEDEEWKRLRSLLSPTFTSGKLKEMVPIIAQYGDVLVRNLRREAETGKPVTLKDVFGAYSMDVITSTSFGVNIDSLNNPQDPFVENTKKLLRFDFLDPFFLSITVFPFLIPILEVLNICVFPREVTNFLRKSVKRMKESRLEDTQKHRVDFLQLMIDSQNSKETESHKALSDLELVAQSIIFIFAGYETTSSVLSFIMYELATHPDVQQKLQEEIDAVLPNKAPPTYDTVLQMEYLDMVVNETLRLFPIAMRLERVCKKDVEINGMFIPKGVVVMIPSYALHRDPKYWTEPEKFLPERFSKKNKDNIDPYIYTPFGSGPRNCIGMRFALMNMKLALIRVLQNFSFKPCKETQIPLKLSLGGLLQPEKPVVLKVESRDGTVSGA

Regarding `CCc1nc(Nc2ccc(CC(N)=O)cc2)nc(-c2cccc(Cl)c2)n1`, the figures for the Ratio IC50 in series [1] and in series [3] were 41 and 10, respectively. Also, the figures for the IC50 in series [2], in [4] and in series [5] were 0.203 µM, 0.048 µM and 0.005 µM, respectively.
In the case of `OCCc1cccc(Nc2cc(-c3cccc(Cl)c3)nc3c2CCC3)c1`, the IC50 (as a rule, the concentration that gives 50% inhibition) turned out to be 6.33 µM in series [2], 1.42 µM in series [4] and 0.226 µM in series [5].
`CCc1cc(Nc2ccc(CC(N)=O)cc2)nc(-c2cccc(Cl)c2)n1`: the figures for the Ratio IC50 in series [1] and in series [3] were 56 and 17, respectively. Also, the IC50 stood at 0.146 µM in [2], 0.043 µM in series [4] and 0.0026 µM in series [5].
On to `CCc1nc(Nc2ccc(C(N)=O)cc2)nc(-c2cccc(Cl)c2)n1`, for which the results for the Ratio IC50 in series [1] and in series [3] were 11 and 2, respectively. The IC50 stood at 0.252 µM in series [2], 0.044 µM in series [4] and 0.022 µM in series [5].
With `CN(C)C(=O)Cc1ccc(Nc2cc(-c3cccc(Cl)c3)nc3c2CCC3)cc1`, the figures for the IC50 in series [2], in [4] and in series [5] were 0.914 µM, 0.356 µM and 0.051 µM, respectively.
For the molecule `OCCc1ccc(Nc2cc(-c3cccc(Cl)c3)nc3c2CCC3)cc1`, the Ratio IC50 in series [1] came to 226; in series [3], 60. In addition, the IC50 turned out to be 2.11 µM in [2], 0.562 µM in series [4] and 0.009 µM in series [5].
In the case of `NC(=O)Cc1ccc(Nc2cc(-c3cccc(Cl)c3)nc3c2CCC3)cc1`, the Ratio IC50 in series [1] stood at 40; in series [3] it was 3. The IC50 in series [2] was found to be 1.67 µM; in [4], 0.136 µM; in series [5], 0.0421 µM.
For `CCc1nc(Nc2ccc(C(=O)O)cc2)nc(-c2cccc(Cl)c2)n1`, in that order: 2, 1, 0.482 µM, 0.241 µM and 0.213 µM.
On to `CN(c1ccc(CC(N)=O)cc1)c1cc(-c2cccc(Cl)c2)nc2c1CCC2`, for which the IC50 in [4] stood at 3.29 µM; in series [5] it was 0.733 µM.
Consider `COc1ccc(C2CNC(=O)C2)cc1OC1CCCC1` (stereo not drawn) [ROLIPRAM], for which, in series [6], the result was Active. The Activity result in [7] was “Toxic”.
Consider `NC(=O)Cc1ccc(S(=O)(=O)c2cc(-c3cccc(Cl)c3)nc3c2CCC3)cc1`, for which the IC50 in series [4] was determined as 3.83 µM; in series [5], 0.475 µM.
Regarding `CNC(=O)Cc1ccc(Nc2cc(-c3cccc(Cl)c3)nc3c2CCC3)cc1`, the IC50 worked out at 1.99 µM in [2], 0.098 µM in series [4] and 0.133 µM in series [5].
Regarding `CCc1cc(Oc2ccc(CCO)cc2)nc(-c2cccc(Cl)c2)n1`, the IC50 in [2] came out at 0.251 µM; in series [4] it was 0.058 µM; in series [5] it was 0.0018 µM.
Turning to `O=C(O)Cc1ccc(Nc2cc(-c3cccc(Cl)c3)nc3c2CCC3)cc1`, the Ratio IC50 in series [3] stood at 1. Further, the values for the IC50 in series [4] and in series [5] were 1.64 µM and 1.17 µM, respectively.
Turning to `CCc1cc(Oc2ccc(CC(N)=O)cc2)nc(-c2cccc(Cl)c2)n1`, the IC50 in [2] amounted to 2.43 µM; in series [4] it was 0.953 µM; in [5] it was 0.035 µM.
For `NC(=O)CCc1ccc(Nc2cc(-c3cccc(Cl)c3)nc3c2CCC3)cc1`, the IC50 was found to be 1.28 µM in series [2], 0.166 µM in [4] and 0.035 µM in series [5].
For the molecule `CCc1cc(Cc2ccc(CCO)cc2)nc(-c2cccc(Cl)c2)n1`, the IC50 in series [2] is 0.534 µM; in series [4], 0.584 µM; in [5], 0.002 µM.
The corresponding values for `NC(=O)Cc1ccc(Cc2cc(-c3cccc(Cl)c3)nc3c2CCC3)cc1` are 0.81 µM, 0.137 µM and 0.0086 µM.
For `CCc1nc(Nc2ccc(CO)cc2)nc(-c2cccc(Cl)c2)n1`, in that order: 0.351 µM, 0.105 µM and 0.012 µM.
Turning to `CCc1cc(Cc2ccc(CC(=O)NCCO)cc2)nc(-c2cccc(Cl)c2)n1`, the IC50 in series [2] turned out to be 0.885 µM; in series [4], 0.128 µM; in series [5], 0.0008 µM; in series [14] it was 3.1 µM. The result in [8] was Active. For the same molecule, the remaining at 0.5 h, 1 µM in series [9] turned out to be 36%. This molecule also displayed a PPB in [10] of 99.6 to 99.8%. Also, the fraction unbound in series [11], in series [12] and in series [13] was 0.002 to 0.004 in each case. Besides, the Imax in [15] was found to be 88%. This molecule yielded a Kinetic_solubility in [16] of 29 µM.
Regarding `CCc1cc(Nc2ccc(CCO)cc2)nc(-c2cccc(Cl)c2)n1`, the IC50 was found to be 0.149 µM in [2], 0.057 µM in series [4] and 0.0011 µM in series [5].
As to `CCc1nc(Nc2ccc(C(C)C(=O)O)cc2)nc(-c2cccc(Cl)c2)n1` (stereo not drawn), the IC50 in series [2] was more than 10 µM; in [4] it was 1.09 µM; in series [5], 0.096 µM. Further, in series [3], the Ratio IC50 came out at 11.
Take `CCc1nc(Nc2ccc(CCCO)cc2)nc(-c2cccc(Cl)c2)n1`: the 50% inhibitory concentration (IC50) in [2] was 0.027 µM; in series [4] it was 0.011 µM; in [5] it was 0.0002 µM.
With `CCc1nc(Nc2ccc(CCO)cc2)nc(-c2cccc(Cl)c2)n1`, the Ratio IC50 in series [1] amounted to 204; in series [3], 48. In addition, the figures for the IC50 in [2], in series [4] and in [5] were 0.102 µM, 0.024 µM and 0.0005 µM, respectively.
As for `CCc1nc(Nc2ccc(CC(=O)O)cc2)nc(-c2cccc(Cl)c2)n1`, the Ratio IC50 in [1] was determined as 6; in series [3] it was 1. Besides, the IC50 in series [2] was 4.04 µM; in series [4], 0.781 µM; in series [5] it was 0.681 µM.

The values are drawn from ChEMBL document CHEMBL4396869, “Design and Synthesis of Selective Phosphodiesterase 4D (PDE4D) Allosteric Inhibitors for the Treatment of Fragile X Syndrome and Other Brain Disorders” (J Med Chem, 2019).
